Measured values from ChEMBL document CHEMBL4219076, “Synthesis, spectroscopic studies and biological evaluation of acridine derivatives: The role of aggregation on the photodynamic efficiency” (Bioorg Med Chem Lett, 2018).
Calls of active or inactive are those of the source. The rule behind the calls is not given here.

What was measured:
[1] = Induction of singlet oxygen production in 90% H2O/CH3CN mixture upon irradiation of 365 nanometer light assessed as oxygenation of 1,5-DHN by UV-Visible spectroscopic method; type: functional
Method in brief: (§1)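 Singlet oxygen generation was followed by oxygenation of 1,5-dihydroxynaphthalene to juglone. Sensitizer solutions were irradiated in quartz cuvettes with 365 nm light.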

[2] = tested on: Hep 3B2; test: Cytotoxicity against human Hep3B cells assessed as reduction in cell viability at 1 to 20 uM incubated for 3 hrs followed by incubation in compound free medium for 21 hrs under dark condition by MTT assay; type: functional, cell-based
[3] = Self-aggregating property assessed as diameter of nanostructure by DLS method; type: physicochemical
[4] = tested on: HUVEC; test: Cytotoxicity against HUVEC assessed as reduction in cell viability after 3 hrs under dark condition by MTT assay; type: functional, cell-based; details: Homo sapiens
[5] = Drug uptake in human Hep3B cell lysosome at 10 uM after 1 hr by Draq5 staining based bright field microscopic method; type: ADME, subcellular; details: hep 3b2, 1 h
[6] = Self-aggregating property assessed as diameter of nanostructure by transmission electron microscopic method; type: physicochemical
[7] = tested on: HUVEC; test: Cytotoxicity against HUVEC assessed as cell viability at 1 to 20 uM after 3 hrs under dark condition by MTT assay relative to control; type: functional, Homo sapiens
[8] = Induction of singlet oxygen production in CH3CN upon irradiation of 365 nanometer light assessed as oxygenation of 1,5-DHN by measuring quantum yield at 33 uM by UV-Visible spectroscopic method; type: functional; method in brief: as §1
[9] = Drug uptake in human Hep3B cell nuclear membrane at 10 uM after 1 hr by Draq5 staining based bright field microscopic method; type: ADME, cell membranes; details: hep 3b2, 1 h
[10] = Self-aggregating property assessed as diameter of nanostructure by scanning electron microscopic method; type: physicochemical
[11] = tested on: HUVEC; test: Cytotoxicity against HUVEC assessed as cell viability at 1 to 20 uM after 24 hrs under dark condition by MTT assay relative to control; type: functional, Homo sapiens
[12] = tested on: Hep 3B2; test: Photocytotoxicity in human Hep3B cells assessed as cell damage preincubated for 1 hr followed by 365 nanometer UV light irradiation for 3 mins by propidium iodide/Hoechst 33342 staining based static cytometry coupled fluorescence microscopic method; type: functional
Method in brief: (§2)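 Hep3B cells exposed to photosensitizer for 1 h, then irradiated at 365 nm for 3 min. PI-positive cells were quantified by fluorescence microscopy coupled with static cytometry and expressed as percentage of cells, with untreated cells as reference.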

[13] = tested on: Hep 3B2; test: Cytotoxicity against human Hep3B cells assessed as reduction in cell viability after 3 hrs under dark condition by MTT assay; type: functional, cell-based
[14] = Induction of singlet oxygen production in H2O upon irradiation of 365 nanometer light assessed as oxygenation of 1,5-DHN by measuring quantum yield at 33 uM by UV-Visible spectroscopic method; type: functional; method in brief: as §1
[15] = Induction of singlet oxygen production in 50% H2O/CH3CN mixture upon irradiation of 365 nanometer light assessed as oxygenation of 1,5-DHN by UV-Visible spectroscopic method; type: functional; method in brief: as §1
[16] = tested on: HUVEC; test: Cytotoxicity against HUVEC assessed as reduction in cell viability at 1 to 20 uM incubated for 3 hrs followed by incubation in compound free medium for 21 hrs under dark condition by MTT assay; type: functional, cell-based; details: Homo sapiens
[17] = tested on: Hep 3B2; test: Cytotoxicity against human Hep3B cells assessed as reduction in cell viability at 1 to 20 uM after 24 hrs under dark condition by MTT assay; type: functional, cell-based
[18] = Drug uptake in human Hep3B cell endoplasmic reticulum at 10 uM after 1 hr by Draq5 staining based bright field microscopic method; type: ADME, subcellular; details: hep 3b2, 1 h
[19] = tested on: Hep 3B2; test: Photocytotoxicity in human Hep3B cells assessed as cell damage preincubated for 1 hr followed by 365 nanometer UV light irradiation for 3 mins by propidium iodide staining based confocal fluorescence laser scanning microscopic method; type: functional
Method in brief: (§3)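 Hep3B cells, 30.000 cells/well, exposed to photosensitizer ([…] as printed) for 1 h, then irradiated with a 365 nm UV lamp, 6 W, for 3 min. Damaged or dead cells stained with propidium iodide (1 mM as printed) and imaged by confocal laser scanning microscopy, ex 488 nm, em 500–700 nm. Irradiated control wells received no photosensitizer.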

[20] = Drug uptake in human Hep3B cell mitochondria at 10 uM after 1 hr by Draq5 staining based bright field microscopic method; type: ADME; details: hep 3b2, 1 h
[21] = Dark toxicity in human Hep3B cells assessed as cell damage at 20 uM after 1 hr by propidium iodide/Hoechst 33342 staining based static cytometry coupled fluorescence microscopic method (reference value: 1.25%); details: hep 3b2, 1 h
[22] = tested on: Hep 3B2; test: Photocytotoxicity in human Hep3B cells assessed as cell damage at 10 uM preincubated for 1 hr followed by 365 nanometer UV light irradiation for 3 mins by propidium iodide staining based confocal fluorescence laser scanning microscopic method; type: functional; method in brief: as §3
[23] = tested on: HUVEC; test: Cytotoxicity against HUVEC assessed as reduction in cell viability at 1 to 20 uM after 3 hrs under dark condition by MTT assay; type: functional, cell-based; details: Homo sapiens
[24] = tested on: Hep 3B2; test: Photocytotoxicity in human Hep3B cells assessed as cell damage at 20 uM preincubated for 1 hr followed by 365 nanometer UV light irradiation for 3 mins by propidium iodide/Hoechst 33342 staining based static cytometry coupled fluorescence microscopic method (reference value: 1.25%); type: functional; method in brief: as §2

In the case of `CC(C)[C@H](NC(=O)c1c2ccccc2nc2ccccc12)C(=O)NCCCCCCCCNC(=O)[C@@H](NC(=O)c1c2ccccc2nc2ccccc12)C(C)C`, the Activity [1] is reported as “inactive”, the Activity [2] is reported as “inactive” and the Activity [3] is reported as 122 nm. The Activity [4] was “Dose-dependent effect”, the IC50 [4] was 18.6 µM and the Drug uptake [5] was “Not Active”. The Activity [6] was 135 nm, the Activity [7] was 46% and the Activity [8] was 0.96. For the same compound, the Drug uptake [9] was “Active”, the Activity [10] was 93 nm and the Activity [11] was 27%. For the same compound, the Activity [12] was “inactive”, the Activity [13] was “Dose-dependent effect” and the IC50 [13] was 29.5 µM. The Activity [14] was 0.01, the Activity [15] was “inactive” and the Activity [16] was “inactive”. The Activity [17] was “Active”, the Drug uptake [18] was “Not Active” and the Activity [19] was “inactive”. The Drug uptake [20] was “Not Active”.
For `CCCNC(=O)[C@@H](NC(=O)c1c2ccccc2nc2ccccc12)C(C)C`, the Activity [1] was “Active”, the Activity [2] was “inactive” and the Activity [3] was “Not Active”. For the same compound, the Activity [8] was 0.97, the Activity [21] was 3.38% and the Activity [22] was “Active”. The Activity [14] was 0.263, the Activity [15] was “Active” and the Activity [16] was “inactive”. The Activity [17] was “inactive”, the Activity [23] was “inactive” and the Activity [24] was 8.7%.
